Data reported in ChEMBL document CHEMBL2331322, “Synthesis and antimicrobial activity of some new benzo and naphthonitrile derivatives” (2013).
Converted amounts (≈) assume the structure as drawn.

What was measured:
Type in all cases: functional
[1] = test system: Fusarium oxysporum; assay: Antimicrobial activity against Fusarium oxysporum after 48 hrs by microdilution susceptibility test
Summary of the method: (§1)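 MIC was determined by broth microdilution, using Müller–Hinton broth for bacteria and Sabouraud liquid medium for fungi. Stocks were made in DMF and serially diluted twofold. Wells were inoculated at 10⁶ CFU/mL and plates incubated at 36 °C for 24–48 h, with controls included. Only compounds giving agar-diffusion zones >14 mm were tested.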

[2] = test system: Botrytis fabae; assay: Antimicrobial activity against Botrytis fabae at 1 mg/mL […] by agar disc diffusion method; details: read-out: DIZ
[3] = test system: Bacillus thuringiensis; assay: Antimicrobial activity against Bacillus thuringiensis after 24 hrs by microdilution susceptibility test; summary of the method: as §1
[4] = test system: Pseudomonas aeruginosa; assay: Antimicrobial activity against Pseudomonas aeruginosa at 1 mg/mL after 24 hrs by agar disc diffusion method; details: read-out: DIZ
Summary of the method: (§2)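 Sterile 5 mm filter paper disks were impregnated with test solution in DMF (1 mg/mL) and placed on agar plates seeded with the test organism, in triplicate. Bacteria were incubated at 37 °C for 24 h and fungi for […] (so in the source). The read-out was the average inhibition zone diameter around the disks, in mm.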

[5] = test system: Bacillus subtilis; assay: Antimicrobial activity against Bacillus subtilis after 24 hrs by microdilution susceptibility test; summary of the method: as §1
[6] = test system: Bacillus subtilis; assay: Antimicrobial activity against Bacillus subtilis at 1 mg/mL after 24 hrs by agar disc diffusion method; details: read-out: DIZ; summary of the method: as §2
[7] = test system: Fusarium oxysporum; assay: Antimicrobial activity against Fusarium oxysporum at 1 mg/mL after 48 hrs by agar disc diffusion method; details: read-out: DIZ; summary of the method: as §2
[8] = test system: Escherichia coli; assay: Antimicrobial activity against Escherichia coli at 1 mg/mL after 24 hrs by agar disc diffusion method; details: read-out: DIZ; summary of the method: as §2
[9] = test system: Escherichia coli; assay: Antimicrobial activity against Escherichia coli after 24 hrs by microdilution susceptibility test; summary of the method: as §1
[10] = test system: Botrytis fabae; assay: Antimicrobial activity against Botrytis fabae after 48 hrs by microdilution susceptibility test; summary of the method: as §1
[11] = test system: Bacillus thuringiensis; assay: Antimicrobial activity against Bacillus thuringiensis at 1 mg/mL after 24 hrs by agar disc diffusion method; details: read-out: DIZ; summary of the method: as §2
[12] = test system: Pseudomonas aeruginosa; assay: Antimicrobial activity against Pseudomonas aeruginosa after 24 hrs by microdilution susceptibility test; summary of the method: as §1

## N=c1[nH]c2nn(-c3ccc([N+](=O)[O-])cc3)nc2c2ccccc12
[1]
  MIC: 25 µg/mL (≈ 81.6 µM)
[2]
  zone of inhibition at 1000 µg/mL: 16 mm
[3]
  MIC: 50 µg/mL (≈ 163 µM)
[4]
  zone of inhibition at 1000 µg/mL: 15 mm
[5]
  MBC: 200 µg/mL (≈ 653 µM)
  MIC: 50 µg/mL (≈ 163 µM)
[6]
  zone of inhibition at 1000 µg/mL: 38 mm
[7]
  zone of inhibition at 1000 µg/mL: 15 mm
[8]
  zone of inhibition at 1000 µg/mL: 26 mm
[9]
  MBC: 200 µg/mL (≈ 653 µM)
  MIC: 25 µg/mL (≈ 81.6 µM)
[10]
  MIC: 25 µg/mL (≈ 81.6 µM)
[11]
  zone of inhibition at 1000 µg/mL: 38 mm
[12]
  MIC: 50 µg/mL (≈ 163 µM)

## COc1ccc(/N=N/C(C(N)=O)c2ccccc2C#N)cc1 (stereo not drawn)
[1]
  MIC: 25 µg/mL (≈ 84.9 µM)
[2]
  zone of inhibition at 1000 µg/mL: 26 mm
[3]
  MIC: 12.5 µg/mL (≈ 42.5 µM)
[4]
  zone of inhibition at 1000 µg/mL: 32 mm
[5]
  MBC: 100 µg/mL (≈ 340 µM)
  MIC: 25 µg/mL (≈ 84.9 µM)
[6]
  zone of inhibition at 1000 µg/mL: 32 mm
[7]
  zone of inhibition at 1000 µg/mL: 16 mm
[8]
  zone of inhibition at 1000 µg/mL: 30 mm
[9]
  MBC: 100 µg/mL (≈ 340 µM)
  MIC: 12.5 µg/mL (≈ 42.5 µM)
[10]
  MIC: 50 µg/mL (≈ 170 µM)
[11]
  zone of inhibition at 1000 µg/mL: 19 mm
[12]
  MIC: 25 µg/mL (≈ 84.9 µM)

## COc1ccc(/C=C(\C#N)c2ccccc2C#N)cc1
[1]
  MIC: 50 µg/mL (≈ 192 µM)
[2]
  zone of inhibition at 1000 µg/mL: 25 mm
[3]
  MIC: 100 µg/mL (≈ 384 µM)
[4]
  zone of inhibition at 1000 µg/mL: 26 mm
[5]
  MBC: 100 µg/mL (≈ 384 µM)
  MIC: 100 µg/mL (≈ 384 µM)
[6]
  zone of inhibition at 1000 µg/mL: 26 mm
[7]
  zone of inhibition at 1000 µg/mL: 20 mm
[8]
  zone of inhibition at 1000 µg/mL: 19 mm
[9]
  MBC: 200 µg/mL (≈ 768 µM)
  MIC: 100 µg/mL (≈ 384 µM)
[10]
  MIC: 100 µg/mL (≈ 384 µM)
[11]
  zone of inhibition at 1000 µg/mL: 18 mm
[12]
  MIC: 100 µg/mL (≈ 384 µM)

## Cc1ccc(-n2nc3[nH]c(=N)c4ccccc4c3n2)cc1
[1]
  MIC: 50 µg/mL (≈ 182 µM)
[2]
  zone of inhibition at 1000 µg/mL: 20 mm
[3]
  MIC: 50 µg/mL (≈ 182 µM)
[4]
  zone of inhibition at 1000 µg/mL: 15 mm
[5]
  MBC: 200 µg/mL (≈ 726 µM)
  MIC: 50 µg/mL (≈ 182 µM)
[6]
  zone of inhibition at 1000 µg/mL: 30 mm
[7]
  zone of inhibition at 1000 µg/mL: 19 mm
[8]
  zone of inhibition at 1000 µg/mL: 15 mm
[9]
  MBC: 200 µg/mL (≈ 726 µM)
  MIC: 50 µg/mL (≈ 182 µM)
[10]
  MIC: 50 µg/mL (≈ 182 µM)
[11]
  zone of inhibition at 1000 µg/mL: 26 mm
[12]
  MIC: 50 µg/mL (≈ 182 µM)

## N#Cc1ccccc1C(/N=N/c1ccccc1)C(N)=O (stereo not drawn)
[1]
  MIC: 12.5 µg/mL (≈ 47.3 µM)
[2]
  zone of inhibition at 1000 µg/mL: 15 mm
[3]
  MIC: 12.5 µg/mL (≈ 47.3 µM)
[4]
  zone of inhibition at 1000 µg/mL: 31 mm
[5]
  MBC: 100 µg/mL (≈ 378 µM)
  MIC: 12.5 µg/mL (≈ 47.3 µM)
[6]
  zone of inhibition at 1000 µg/mL: 37 mm
[7]
  zone of inhibition at 1000 µg/mL: 27 mm
[8]
  zone of inhibition at 1000 µg/mL: 15 mm
[9]
  MBC: 200 µg/mL (≈ 757 µM)
  MIC: 25 µg/mL (≈ 94.6 µM)
[10]
  MIC: 25 µg/mL (≈ 94.6 µM)
[11]
  zone of inhibition at 1000 µg/mL: 37 mm
[12]
  MIC: 25 µg/mL (≈ 94.6 µM)

## CCOC(=O)c1c2[nH]c(=N)c3ccccc3c2nn1-c1ccc([N+](=O)[O-])cc1
[1]
  MIC: 25 µg/mL (≈ 66.2 µM)
[2]
  zone of inhibition at 1000 µg/mL: 20 mm
[3]
  MIC: 25 µg/mL (≈ 66.2 µM)
[4]
  zone of inhibition at 1000 µg/mL: 16 mm
[5]
  MBC: 200 µg/mL (≈ 530 µM)
  MIC: 25 µg/mL (≈ 66.2 µM)
[6]
  zone of inhibition at 1000 µg/mL: 38 mm
[7]
  zone of inhibition at 1000 µg/mL: 19 mm
[8]
  zone of inhibition at 1000 µg/mL: 15 mm
[9]
  MBC: 200 µg/mL (≈ 530 µM)
  MIC: 50 µg/mL (≈ 132 µM)
[10]
  MIC: 50 µg/mL (≈ 132 µM)
[11]
  zone of inhibition at 1000 µg/mL: 37 mm
[12]
  MIC: 50 µg/mL (≈ 132 µM)

## N#Cc1ccccc1C(C#N)/N=N/c1ccccc1 (stereo not drawn)
[1]
  MIC: 12.5 µg/mL (≈ 50.8 µM)
[2]
  zone of inhibition at 1000 µg/mL: 40 mm
[3]
  MIC: 25 µg/mL (≈ 102 µM)
[4]
  zone of inhibition at 1000 µg/mL: 30 mm
[5]
  MBC: 100 µg/mL (≈ 406 µM)
  MIC: 12.5 µg/mL (≈ 50.8 µM)
[6]
  zone of inhibition at 1000 µg/mL: 37 mm
[7]
  zone of inhibition at 1000 µg/mL: 38 mm
[8]
  zone of inhibition at 1000 µg/mL: 33 mm
[9]
  MBC: 200 µg/mL (≈ 812 µM)
  MIC: 25 µg/mL (≈ 102 µM)
[10]
  MIC: 12.5 µg/mL (≈ 50.8 µM)
[11]
  zone of inhibition at 1000 µg/mL: 30 mm
[12]
  MIC: 12.5 µg/mL (≈ 50.8 µM)
